Assay results pooled from the literature.
CYP3A4: Cytochrome P450 3A4 (CYP3A4, Homo sapiens, UniProt P08684)
CYP1A2: Cytochrome P450 1A2 (CYP1A2, Homo sapiens, UniProt P05177)

Structure (SMILES)	tested on	assay	test system	setting	measurement	value
NCCc1ccccn1	CYP3A4	thermal stability	–	–	ΔTm	-0.1 °C
O=C1NC(=O)/C(=C\c2ccc3ccccc3c2)S1	BHK-21	cell growth or viability, MTT	–	–	CC50	> 100 µM
S=C(Nc1ccc2c(c1)Cc1ccccc1-2)Nc1ccc2c(c1)Cc1ccccc1-2	BHK-21	cell growth or viability, MTT	–	42 h	CC50	236 µM
NC(=O)C(NC(=O)C1CC(c2ccccc2)C1)c1ccccc1 (stereo not shown)	BHK-21	cell growth or viability, MTT	–	–	CC50	> 100 µM
COC(=O)C1CCN(C(=O)c2ccc(NCc3cnc4nc(N)nc(N)c4n3)cc2)CC1	CYP1A2	enzyme activity, inhibitor, luciferase	–	10 µM	inhibition	-8.49%
Cc1cc(C)nc(Nc2ncc(C(=O)NCCc3c(C)[nH]c4ccccc34)cn2)c1	–	metabolic stability	cynomolgus monkey, liver microsomes	1 µM	microsomal CLint	99 µL/min/mg
CCS(=O)(=O)N1CC(CC#N)(n2cc(-c3ncnc4[nH]ccc34)cn2)C1	Vero	cell growth or viability, resazurin	–	–	CC50	> 60 µM
O=c1[nH]cnc2c1nnn2-c1cccc(Cl)c1	BHK-21	cell growth or viability, MTT	–	–	CC50	> 1000 µM
CCCCCCCC(=O)N[C@@H](CCCCN)C(=O)N[C@@H](CCCCN)C(=O)N[C@@H](C)C(=O)N[C@@H](CC(C)C)C(=O)N[C@@H](CCCCN)C(=O)N[C@@H](CC(C)C)C(=O)N[C@@H](C)C(=O)N[C@@H](CCCCN)C(=O)N[C@@H](CCCCN)C(=O)N1CCC[C@H]1C(=O)N[C@@H](CC(C)C)C(=O)N[C@@H](CCCCN)C(=O)N[C@@H](CC(C)C)C(=O)N[C@@H](CC(C)C)C(=O)N[C@@H](CCCCN)C(N)=O	–	–	female CD-1 mouse, blood	intravenous, 3 mg/kg, single dose	Cmax	1420 ng/mL
CCc1cc(/C(C)=N/OCc2ccc(C3CCCCC3)c(C(F)(F)F)c2)ccc1CN1CC(C(=O)O)C1	CYP3A4	enzyme activity, inhibitor	human, liver microsomes	200 µM, 20 min, midazolam probe	inhibition	11.5%
O=C(Nc1ncc([N+](=O)[O-])s1)c1cccs1	BHK-21	cell growth or viability, MTT	–	–	CC50	> 1 µM
O=C(O)C(F)(F)C(F)(F)C(F)(F)C(F)(F)C(F)(F)C(F)(F)C(F)(F)F	Solute carrier organic anion transporter family member 1B1 (SLCO1B1, Homo sapiens, UniProt Q9Y6L6)	transporter uptake, substrate	CHO	1 min, pH 7.4	Km	52.6 µM
Cc1ccccc1/C=C1/SC(=O)NC1=O	BHK-21	cell growth or viability, MTT	–	–	CC50	> 100 µM
CCC[C@@](N)(CO)CCc1ccc(OCCCCCC(C)C)cc1	CYP1A2	enzyme activity, inhibitor	–	–	IC50	> 50 µM
Cc1cccc(F)c1N1CCC(N2Cc3cn(CC(C)(F)F)nc3N(Cc3ccccc3C(F)(F)F)C2=O)CC1	CYP3A4	enzyme activity, inhibitor	human, liver microsomes	midazolam probe	IC50	> 10 µM
Cc1nc2c([nH]1)c(=O)n(C)c(=O)n2Cc1ccco1	CYP1A2	enzyme activity, inhibitor	human, liver microsomes	40 µM	inhibition	71%
